# Data published in ChEMBL document CHEMBL1125680, “Quinazolinone cholecystokinin-B receptor ligands” (J Med Chem, 1991).
# Target: T1, Cholecystokinin receptor type A (Rattus norvegicus) (UniProt P30551)
# T1 sequence (whole entry): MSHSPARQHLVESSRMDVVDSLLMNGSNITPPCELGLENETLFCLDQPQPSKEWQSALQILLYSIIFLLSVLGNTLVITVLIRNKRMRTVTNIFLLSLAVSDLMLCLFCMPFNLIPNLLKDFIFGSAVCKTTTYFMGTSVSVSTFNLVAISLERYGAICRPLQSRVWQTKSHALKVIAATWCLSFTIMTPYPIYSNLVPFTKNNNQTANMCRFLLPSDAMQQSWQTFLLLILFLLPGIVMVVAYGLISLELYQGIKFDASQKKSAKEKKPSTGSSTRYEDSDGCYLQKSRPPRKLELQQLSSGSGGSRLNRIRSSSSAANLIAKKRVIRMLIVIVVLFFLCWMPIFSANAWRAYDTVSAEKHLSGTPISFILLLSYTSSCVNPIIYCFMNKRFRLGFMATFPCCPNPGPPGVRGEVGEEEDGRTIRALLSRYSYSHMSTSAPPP
# Assay: Inhibition of [3H]-labeled L-364,718 binding to Cholecystokinin type A receptor in rat pancreas
# Conditions: concentration not given here
row,SMILES,inhibition [%]
1,CCc1cccc(-n2c(CCc3c[nH]c4ccc(Br)cc34)nc3ccccc3c2=O)c1,-5
2,COc1cccc(-n2c(CCc3c[nH]c4ccc(Br)cc34)nc3ccccc3c2=O)c1,5

# Second part, the compound after the results:
row,inhibition [%],SMILES
1,-6,CC(C)Oc1cccc(-n2c(CCc3c[nH]c4ccc(Br)cc34)nc3ccccc3c2=O)c1
2,6,O=c1c2ccccc2nc(CCc2c[nH]c3ccccc23)n1-c1cccc(C(F)(F)F)c1

# Target: T2, Gastrin/cholecystokinin type B receptor (Mus musculus) (UniProt P56481)
# T2 sequence (whole entry): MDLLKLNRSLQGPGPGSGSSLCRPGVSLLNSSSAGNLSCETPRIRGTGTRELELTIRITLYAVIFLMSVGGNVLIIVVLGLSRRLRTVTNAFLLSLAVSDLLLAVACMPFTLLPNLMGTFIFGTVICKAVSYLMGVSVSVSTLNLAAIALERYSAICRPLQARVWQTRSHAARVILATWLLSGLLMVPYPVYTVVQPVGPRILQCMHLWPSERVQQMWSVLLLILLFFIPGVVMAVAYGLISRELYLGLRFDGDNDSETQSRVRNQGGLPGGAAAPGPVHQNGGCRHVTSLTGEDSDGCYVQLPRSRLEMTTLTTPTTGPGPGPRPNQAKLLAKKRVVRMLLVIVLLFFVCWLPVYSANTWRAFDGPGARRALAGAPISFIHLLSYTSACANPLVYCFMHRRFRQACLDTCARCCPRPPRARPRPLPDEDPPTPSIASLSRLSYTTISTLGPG
# Assay: Inhibition of [125I]-labeled CCK-8 sulfate binding to cholecystokinin type B receptor in mouse brain membranes
# Type: cell membranes
# Conditions: Membrane, concentration not given here
# Summary of the method: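 Mouse brain membranes as the CCK-B receptor source, with 125I-labelled CCK-8 sulfate as the radioligand, following the Chang and Lotti method.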
row,SMILES,inhibition [%]
1,COc1ccccc1-n1c(CCc2c[nH]c3ccccc23)nc2ccccc2c1=O,74
2,O=c1c2ccccc2nc(CCc2c[nH]c3ccccc23)n1-c1ccccc1Cl,44
3,O=c1c2ccccc2nc(CCc2c[nH]c3ccccc23)n1-c1ccccc1C(F)(F)F,35
4,O=c1c2ccccc2nc(CCc2c[nH]c3ccccc23)n1-c1ccccc1F,75

# Target: T3, Gastrin/cholecystokinin type B receptor (Mus musculus, UniProt P56481)
# T3 sequence (P56481 whole entry): T2 sequence (whole entry)
# Assay: Inhibition of [125I]CCK-8 sulfate binding to cholecystokinin type B receptor in mouse brain membranes.
# Type: cell membranes
# Conditions: not given
row,IC50 [nM],SMILES
1,58,CCCOc1cccc(-n2c(CCc3c[nH]c4ccc(Br)cc34)nc3ccccc3c2=O)c1
2,67,O=c1c2ccccc2nc(CCc2c[nH]c3ccc(Br)cc23)n1-c1cccc(OC2CCCC2)c1
3,480,O=c1c2ccccc2nc(CCc2c[nH]c3ccccc23)n1-c1cccc(C(F)(F)F)c1
